Experimental data reported in ChEMBL document CHEMBL4706746, “Structural and in Vitro Functional Characterization of a Menthyl TRPM8 Antagonist Indicates Species-Dependent Regulation” (ACS Med Chem Lett, 2021).
pEC50, pIC50: −log10 of the molar value.

Experiments:
Type in all cases: cell-based
[1] = biological target: T1, Transient receptor potential cation channel subfamily M member 8 (Rattus norvegicus, UniProt Q8R455); assay: Antagonist activity at recombinant rat TRPM8 stably expressed in HEK293 cells assessed as inhibition of icilin-induced intracellular calcium level preincubated for 5 mins followed by icilin addition by Fluo-4Am dye based fluorescence assay
T1 sequence (Q8R455 whole entry): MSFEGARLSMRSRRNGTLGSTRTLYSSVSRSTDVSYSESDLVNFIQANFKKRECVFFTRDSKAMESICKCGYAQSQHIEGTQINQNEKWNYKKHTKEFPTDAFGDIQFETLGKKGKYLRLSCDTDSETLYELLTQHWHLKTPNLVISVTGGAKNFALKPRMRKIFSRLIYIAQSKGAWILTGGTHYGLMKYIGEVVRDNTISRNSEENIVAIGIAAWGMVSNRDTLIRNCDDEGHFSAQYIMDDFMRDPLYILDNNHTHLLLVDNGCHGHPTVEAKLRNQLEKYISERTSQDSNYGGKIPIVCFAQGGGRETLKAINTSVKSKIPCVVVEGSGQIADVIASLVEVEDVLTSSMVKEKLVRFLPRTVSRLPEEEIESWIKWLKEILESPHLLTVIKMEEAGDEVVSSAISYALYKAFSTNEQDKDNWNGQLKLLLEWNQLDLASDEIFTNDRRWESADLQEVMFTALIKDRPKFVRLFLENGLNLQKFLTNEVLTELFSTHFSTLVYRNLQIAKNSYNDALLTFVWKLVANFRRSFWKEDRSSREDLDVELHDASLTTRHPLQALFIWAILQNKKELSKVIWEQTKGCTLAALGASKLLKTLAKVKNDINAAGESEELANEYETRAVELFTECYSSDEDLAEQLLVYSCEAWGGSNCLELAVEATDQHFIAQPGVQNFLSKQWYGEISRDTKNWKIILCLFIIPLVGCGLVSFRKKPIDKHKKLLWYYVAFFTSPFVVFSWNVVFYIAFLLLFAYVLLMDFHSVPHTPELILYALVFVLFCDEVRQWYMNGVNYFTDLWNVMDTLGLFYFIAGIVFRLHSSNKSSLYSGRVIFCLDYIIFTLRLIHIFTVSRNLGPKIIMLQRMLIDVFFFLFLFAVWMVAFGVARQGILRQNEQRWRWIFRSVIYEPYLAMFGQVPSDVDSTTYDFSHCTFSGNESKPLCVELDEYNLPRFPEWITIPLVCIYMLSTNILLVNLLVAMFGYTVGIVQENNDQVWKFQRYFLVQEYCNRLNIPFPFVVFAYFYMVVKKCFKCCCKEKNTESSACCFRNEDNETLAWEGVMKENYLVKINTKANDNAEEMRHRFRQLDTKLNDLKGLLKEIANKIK

[2] = biological target: Transient receptor potential cation channel subfamily A member 1 (Rattus norvegicus, UniProt Q6RI86); assay: Agonist activity at recombinant rat TRPA1 stably expressed in HEK293 cells assessed as increase in intracellular calcium release by Fluo-4AM dye based fluorescence assay
[3] = biological target: T2, Transient receptor potential cation channel subfamily M member 8 (Homo sapiens, UniProt Q7Z2W7); assay: Antagonist activity at recombinant human TRPM8 transiently expressed in HEK293 cells assessed as inhibition of menthol-induced calcium flux by whole-cell patch-clamp electrophysiological method
Procedure, shortened: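 Whole-cell patch clamp of HEK293 cells transiently transfected with human TRPM8. Currents were evoked by 500 μM menthol and recorded at +80 mV. Test compound was applied at 1 nM–0.1 mM. Currents were normalized and fitted for IC50. n = 3 cells, SEM.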
Target sequence in this assay (Q7Z2W7 whole entry): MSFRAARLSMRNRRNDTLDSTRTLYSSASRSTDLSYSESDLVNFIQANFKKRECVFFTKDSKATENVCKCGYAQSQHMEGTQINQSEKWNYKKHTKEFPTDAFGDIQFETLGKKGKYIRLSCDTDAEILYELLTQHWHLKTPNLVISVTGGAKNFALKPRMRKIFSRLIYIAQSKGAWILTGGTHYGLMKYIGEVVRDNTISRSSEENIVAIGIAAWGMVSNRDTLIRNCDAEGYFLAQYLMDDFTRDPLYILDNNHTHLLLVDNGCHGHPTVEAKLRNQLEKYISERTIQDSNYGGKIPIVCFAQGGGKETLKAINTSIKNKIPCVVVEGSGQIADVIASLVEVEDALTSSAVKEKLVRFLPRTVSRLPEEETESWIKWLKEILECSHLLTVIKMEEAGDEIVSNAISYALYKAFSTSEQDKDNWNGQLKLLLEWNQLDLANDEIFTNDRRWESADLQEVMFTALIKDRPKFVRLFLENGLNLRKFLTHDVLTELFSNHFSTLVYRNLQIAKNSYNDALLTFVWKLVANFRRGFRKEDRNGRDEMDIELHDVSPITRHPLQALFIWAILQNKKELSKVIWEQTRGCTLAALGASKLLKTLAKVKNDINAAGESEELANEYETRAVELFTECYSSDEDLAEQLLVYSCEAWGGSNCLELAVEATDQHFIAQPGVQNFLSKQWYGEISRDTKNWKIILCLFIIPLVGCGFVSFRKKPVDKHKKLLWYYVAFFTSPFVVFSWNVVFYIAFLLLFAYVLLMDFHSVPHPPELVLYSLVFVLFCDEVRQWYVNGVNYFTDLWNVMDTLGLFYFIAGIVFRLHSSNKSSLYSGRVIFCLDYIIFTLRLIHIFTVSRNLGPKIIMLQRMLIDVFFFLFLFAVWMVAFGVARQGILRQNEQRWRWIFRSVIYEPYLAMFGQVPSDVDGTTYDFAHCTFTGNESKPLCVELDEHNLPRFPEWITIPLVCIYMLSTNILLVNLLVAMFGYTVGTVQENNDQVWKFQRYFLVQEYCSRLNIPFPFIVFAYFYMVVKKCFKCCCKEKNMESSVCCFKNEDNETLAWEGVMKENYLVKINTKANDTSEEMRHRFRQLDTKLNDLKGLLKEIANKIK

[4] = biological target: T2, Transient receptor potential cation channel subfamily M member 8; assay: Antagonist activity at recombinant human TRPM8 stably expressed in HEK293 cells assessed as inhibition of menthol-induced intracellular calcium level by Fluo-4NW probe based fluorescence assay
Procedure, shortened: (§1)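 Fluo-4 NW calcium imaging in HEK293 cells expressing human or rat TRPM8. Agonist was 500 nM icilin or 100 μM menthol, with test compound at 0.1–10 μM. IC50 was taken from concentration–response curves. Mean ± SEM, n = 3, N = 3.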
Target sequence in this assay (Q7Z2W7 whole entry): as above

[5] = biological target: T2, Transient receptor potential cation channel subfamily M member 8; assay: Antagonist activity at recombinant human TRPM8 stably expressed in HEK293 cells assessed as inhibition of icilin-induced intracellular calcium level by Fluo-4NW probe based fluorescence assay; procedure, shortened: as §1
Target sequence in this assay (Q7Z2W7 whole entry): as above

[6] = biological target: T1, Transient receptor potential cation channel subfamily M member 8; assay: Antagonist activity at recombinant rat TRPM8 stably expressed in HEK293 cells assessed as inhibition of menthol-induced intracellular calcium level by Fluo-4NW probe based fluorescence assay; procedure, shortened: as §1
[7] = biological target: T1, Transient receptor potential cation channel subfamily M member 8; assay: Antagonist activity at recombinant rat TRPM8 stably expressed in HEK293 cells assessed as inhibition of icilin-induced intracellular calcium level by Fluo-4NW probe based fluorescence assay; procedure, shortened: as §1
[8] = biological target: Transient receptor potential cation channel subfamily A member 1 (Homo sapiens) (UniProt O75762); assay: Agonist activity at recombinant human TRPA1 stably expressed in HEK293 cells at 66.7 uM measured after 180 secs by Fluo-8 Calcium dye based fluorescence assay relative to control; settings: time 180.0 sec
Sequence of Transient receptor potential cation channel subfamily A member 1 (Homo sapiens) (O75762 whole entry): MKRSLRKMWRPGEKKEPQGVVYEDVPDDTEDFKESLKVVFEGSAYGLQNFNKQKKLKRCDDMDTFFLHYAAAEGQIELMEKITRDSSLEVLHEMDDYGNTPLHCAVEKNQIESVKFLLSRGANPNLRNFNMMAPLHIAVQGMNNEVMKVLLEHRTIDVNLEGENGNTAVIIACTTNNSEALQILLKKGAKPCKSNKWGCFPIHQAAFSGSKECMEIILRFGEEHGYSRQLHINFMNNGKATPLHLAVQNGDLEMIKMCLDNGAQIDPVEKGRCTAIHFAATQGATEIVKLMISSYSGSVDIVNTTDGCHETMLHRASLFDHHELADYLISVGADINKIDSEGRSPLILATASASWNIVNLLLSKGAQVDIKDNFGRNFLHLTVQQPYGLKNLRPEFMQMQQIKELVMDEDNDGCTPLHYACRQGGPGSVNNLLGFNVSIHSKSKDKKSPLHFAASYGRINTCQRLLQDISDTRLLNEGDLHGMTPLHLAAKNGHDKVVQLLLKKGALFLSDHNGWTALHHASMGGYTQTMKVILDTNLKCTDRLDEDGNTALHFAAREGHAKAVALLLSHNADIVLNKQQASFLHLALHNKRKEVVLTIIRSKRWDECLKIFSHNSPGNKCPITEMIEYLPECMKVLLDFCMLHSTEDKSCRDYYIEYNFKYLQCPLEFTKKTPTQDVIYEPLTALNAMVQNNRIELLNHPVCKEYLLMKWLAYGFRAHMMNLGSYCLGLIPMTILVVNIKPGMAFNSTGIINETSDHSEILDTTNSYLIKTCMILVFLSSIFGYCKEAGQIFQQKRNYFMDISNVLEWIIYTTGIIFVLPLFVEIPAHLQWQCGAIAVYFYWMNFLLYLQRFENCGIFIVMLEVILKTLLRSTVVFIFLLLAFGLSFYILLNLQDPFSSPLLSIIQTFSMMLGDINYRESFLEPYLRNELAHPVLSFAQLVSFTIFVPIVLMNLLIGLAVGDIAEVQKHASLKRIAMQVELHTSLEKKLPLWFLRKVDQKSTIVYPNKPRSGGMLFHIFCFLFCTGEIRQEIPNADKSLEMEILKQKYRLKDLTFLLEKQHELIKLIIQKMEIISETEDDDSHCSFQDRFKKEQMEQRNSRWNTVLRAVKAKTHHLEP
Procedure, shortened: (§2)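 Ca2+ flux assay in HEK293 cells stably expressing human TRPA1 or TRPV1. Test concentrations were 66.7–333 μM, applied alone. Response is expressed as % activation, normalized to the Emax agonist concentration: AITC 300 μM for TRPA1, capsaicin 3 μM for TRPV1. n = 3.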

[9] = biological target: Transient receptor potential cation channel subfamily A member 1 (Homo sapiens) (UniProt O75762); assay: Agonist activity at recombinant human TRPA1 stably expressed in HEK293 cells at 133 uM measured after 180 secs by Fluo-8 Calcium dye based fluorescence assay relative to control; settings: time 180.0 sec; procedure, shortened: as §2
[10] = biological target: Transient receptor potential cation channel subfamily A member 1 (Homo sapiens) (UniProt O75762); assay: Agonist activity at recombinant human TRPA1 stably expressed in HEK293 cells at 200 uM measured after 180 secs by Fluo-8 Calcium dye based fluorescence assay relative to control; settings: time 180.0 sec; procedure, shortened: as §2
[11] = biological target: Transient receptor potential cation channel subfamily A member 1 (Homo sapiens) (UniProt O75762); assay: Agonist activity at recombinant human TRPA1 stably expressed in HEK293 cells at 267 uM measured after 180 secs by Fluo-8 Calcium dye based fluorescence assay relative to control; settings: time 180.0 sec; procedure, shortened: as §2
[12] = biological target: Transient receptor potential cation channel subfamily A member 1 (Homo sapiens) (UniProt O75762); assay: Agonist activity at recombinant human TRPA1 stably expressed in HEK293 cells at 333 uM measured after 180 secs by Fluo-8 Calcium dye based fluorescence assay relative to control; settings: time 180.0 sec; procedure, shortened: as §2
[13] = biological target: Transient receptor potential cation channel subfamily A member 1 (Homo sapiens) (UniProt O75762); assay: Antagonist activity at recombinant human TRPA1 stably expressed in HEK293 cells assessed as inhibition of AITC-induced calcium flux at 66.7 uM preincubated for 5 mins followed by AITC addition and measured after 180 secs by Fluo-8 Calcium dye based fluorescence assay relative to control; settings: time 8.0 min
Procedure, shortened: (§3)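 Ca2+ flux assay in HEK293 cells stably expressing human TRPA1 or TRPV1. Test compound was given at 66.7–333 μM, then cells were challenged with agonist at its EC80: AITC 10 μM for TRPA1, capsaicin 0.1 μM for TRPV1. % inhibition is normalized to the EC80 agonist response. n = 3.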

[14] = biological target: Transient receptor potential cation channel subfamily A member 1 (Homo sapiens) (UniProt O75762); assay: Antagonist activity at recombinant human TRPA1 stably expressed in HEK293 cells assessed as inhibition of AITC-induced calcium flux at 133 uM preincubated for 5 mins followed by AITC addition and measured after 180 secs by Fluo-8 Calcium dye based fluorescence assay relative to control; settings: time 8.0 min; procedure, shortened: as §3
[15] = biological target: Transient receptor potential cation channel subfamily A member 1 (Homo sapiens) (UniProt O75762); assay: Antagonist activity at recombinant human TRPA1 stably expressed in HEK293 cells assessed as inhibition of AITC-induced calcium flux at 200 uM preincubated for 5 mins followed by AITC addition and measured after 180 secs by Fluo-8 Calcium dye based fluorescence assay relative to control; settings: time 8.0 min; procedure, shortened: as §3
[16] = biological target: Transient receptor potential cation channel subfamily A member 1 (Homo sapiens) (UniProt O75762); assay: Antagonist activity at recombinant human TRPA1 stably expressed in HEK293 cells assessed as inhibition of AITC-induced calcium flux at 267 uM preincubated for 5 mins followed by AITC addition and measured after 180 secs by Fluo-8 Calcium dye based fluorescence assay relative to control; settings: time 8.0 min; procedure, shortened: as §3
[17] = biological target: Transient receptor potential cation channel subfamily A member 1 (Homo sapiens) (UniProt O75762); assay: Antagonist activity at recombinant human TRPA1 stably expressed in HEK293 cells assessed as inhibition of AITC-induced calcium flux at 333 uM preincubated for 5 mins followed by AITC addition and measured after 180 secs by Fluo-8 Calcium dye based fluorescence assay relative to control; settings: time 8.0 min; procedure, shortened: as §3
[18] = biological target: Transient receptor potential cation channel subfamily V member 1 (Homo sapiens) (UniProt Q8NER1); assay: Agonist activity at recombinant human TRPV1 stably expressed in HEK293 cells at 66.7 uM measured after 180 secs by Fluo-8 Calcium dye based fluorescence assay relative to control; settings: time 180.0 sec; procedure, shortened: as §2
Sequence of Transient receptor potential cation channel subfamily V member 1 (Homo sapiens) (Q8NER1 whole entry): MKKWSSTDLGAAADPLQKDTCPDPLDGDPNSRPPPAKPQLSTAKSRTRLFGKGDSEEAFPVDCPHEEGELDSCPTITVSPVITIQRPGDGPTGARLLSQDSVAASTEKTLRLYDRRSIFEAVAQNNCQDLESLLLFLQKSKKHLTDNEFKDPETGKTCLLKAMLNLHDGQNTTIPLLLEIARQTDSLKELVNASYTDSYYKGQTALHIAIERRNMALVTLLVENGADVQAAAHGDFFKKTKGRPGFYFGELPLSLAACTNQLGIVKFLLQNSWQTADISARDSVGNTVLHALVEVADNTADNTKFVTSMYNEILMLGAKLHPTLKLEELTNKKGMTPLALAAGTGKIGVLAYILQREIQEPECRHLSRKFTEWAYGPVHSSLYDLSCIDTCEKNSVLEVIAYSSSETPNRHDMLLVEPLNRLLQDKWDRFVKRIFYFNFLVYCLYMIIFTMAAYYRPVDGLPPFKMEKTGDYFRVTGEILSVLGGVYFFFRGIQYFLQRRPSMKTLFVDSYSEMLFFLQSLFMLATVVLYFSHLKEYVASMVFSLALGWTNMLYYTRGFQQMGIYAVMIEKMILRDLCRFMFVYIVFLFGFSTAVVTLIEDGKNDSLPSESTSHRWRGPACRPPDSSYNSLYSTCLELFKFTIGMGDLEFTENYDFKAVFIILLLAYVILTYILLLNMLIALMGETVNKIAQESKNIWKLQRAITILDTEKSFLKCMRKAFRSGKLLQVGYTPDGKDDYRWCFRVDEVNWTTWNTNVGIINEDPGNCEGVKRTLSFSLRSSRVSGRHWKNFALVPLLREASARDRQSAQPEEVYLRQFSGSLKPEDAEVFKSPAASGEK

[19] = biological target: Transient receptor potential cation channel subfamily V member 1 (Homo sapiens) (UniProt Q8NER1); assay: Agonist activity at recombinant human TRPV1 stably expressed in HEK293 cells at 133 uM measured after 180 secs by Fluo-8 Calcium dye based fluorescence assay relative to control; settings: time 180.0 sec; procedure, shortened: as §2
[20] = biological target: Transient receptor potential cation channel subfamily V member 1 (Homo sapiens) (UniProt Q8NER1); assay: Agonist activity at recombinant human TRPV1 stably expressed in HEK293 cells at 200 uM measured after 180 secs by Fluo-8 Calcium dye based fluorescence assay relative to control; settings: time 180.0 sec; procedure, shortened: as §2
[21] = biological target: Transient receptor potential cation channel subfamily V member 1 (Homo sapiens) (UniProt Q8NER1); assay: Agonist activity at recombinant human TRPV1 stably expressed in HEK293 cells at 267 uM measured after 180 secs by Fluo-8 Calcium dye based fluorescence assay relative to control; settings: time 180.0 sec; procedure, shortened: as §2
[22] = biological target: Transient receptor potential cation channel subfamily V member 1 (Homo sapiens) (UniProt Q8NER1); assay: Agonist activity at recombinant human TRPV1 stably expressed in HEK293 cells at 333 uM measured after 180 secs by Fluo-8 Calcium dye based fluorescence assay relative to control; settings: time 180.0 sec; procedure, shortened: as §2
[23] = biological target: Transient receptor potential cation channel subfamily V member 1 (Homo sapiens) (UniProt Q8NER1); assay: Antagonist activity at recombinant human TRPV1 stably expressed in HEK293 cells assessed as inhibition of capsaicin-induced calcium flux at 66.7 uM preincubated for 5 mins followed by capsaicin addition and measured after 180 secs by Fluo-8 Calcium dye based fluorescence assay relative to control; settings: time 8.0 min; procedure, shortened: as §3
[24] = biological target: Transient receptor potential cation channel subfamily V member 1 (Homo sapiens) (UniProt Q8NER1); assay: Antagonist activity at recombinant human TRPV1 stably expressed in HEK293 cells assessed as inhibition of capsaicin-induced calcium flux at 133 uM preincubated for 5 mins followed by capsaicin addition and measured after 180 secs by Fluo-8 Calcium dye based fluorescence assay relative to control; settings: time 8.0 min; procedure, shortened: as §3
[25] = biological target: Transient receptor potential cation channel subfamily V member 1 (Homo sapiens) (UniProt Q8NER1); assay: Antagonist activity at recombinant human TRPV1 stably expressed in HEK293 cells assessed as inhibition of capsaicin-induced calcium flux at 200 uM preincubated for 5 mins followed by capsaicin addition and measured after 180 secs by Fluo-8 Calcium dye based fluorescence assay relative to control; settings: time 8.0 min; procedure, shortened: as §3
[26] = biological target: Transient receptor potential cation channel subfamily V member 1 (Homo sapiens) (UniProt Q8NER1); assay: Antagonist activity at recombinant human TRPV1 stably expressed in HEK293 cells assessed as inhibition of capsaicin-induced calcium flux at 267 uM preincubated for 5 mins followed by capsaicin addition and measured after 180 secs by Fluo-8 Calcium dye based fluorescence assay relative to control; settings: time 8.0 min; procedure, shortened: as §3
[27] = biological target: Transient receptor potential cation channel subfamily V member 1 (Homo sapiens) (UniProt Q8NER1); assay: Antagonist activity at recombinant human TRPV1 stably expressed in HEK293 cells assessed as inhibition of capsaicin-induced calcium flux at 333 uM preincubated for 5 mins followed by capsaicin addition and measured after 180 secs by Fluo-8 Calcium dye based fluorescence assay relative to control; settings: time 8.0 min; procedure, shortened: as §3
Homo sapiens [28] = organism: Homo sapiens; assay: Selectivity ratio of IC50 for antagonist activity at human TRPA1 stably expressed in HEK293 cells to IC50 for antagonist activity at recombinant human TRPM8 stably expressed in HEK293 cells
Homo sapiens [29] = organism: Homo sapiens; assay: Selectivity ratio of IC50 for antagonist activity at human TRPV1 stably expressed in HEK293 cells to IC50 for antagonist activity at recombinant human TRPM8 stably expressed in HEK293 cells
[30] = biological target: T2, Transient receptor potential cation channel subfamily M member 8; assay: Antagonist activity at TRPM8 (unknown origin) expressed in CHO cells assessed as inhibition of D-1607-induced reduction in cell viability by measuring cell viability at 10 uM by celltiter-glo ATP chemiluminescence assay relative to control; settings: filed as antagonist
Target sequence in this assay (Q7Z2W7 whole entry, looked up): as the sequence (Q7Z2W7 whole entry) above

`C=C(C)[C@@H]1CCC(C)=C[C@H]1c1c(O)cc(CCC)cc1O` [CANNABIDIVARIN] was tested, and the pIC50 [1] was 6.05 and the pEC50 [2] was 6.38.
In the case of `C=C1[C@H](C)CC[C@@H](C(C)C)[C@@H]1OC(=O)c1ccccc1`, the pIC50 [3] was 5.70.
Molecule `CC(C)[C@@H]1CC[C@@H](C)C[C@H]1NC(=O)c1ccc(-c2ccccc2)cc1` has a pIC50 [4] of 6.09, a pIC50 [5] of 5.74 and a pIC50 [6] of 6.93. It also gave a pIC50 [7] of 6.28, a pIC50 [3] of 6.15 and an Activity [8] of -0.83%. It also gave an Activity [9] of -0.2%, an Activity [10] of 0.95% and an Activity [11] of 2.1%. The Activity [12] was 3.4%, the inhibition [13] was 18.3% and the inhibition [14] was 24.9%. The inhibition [15] was 18.7%, the inhibition [16] was 16.8% and the inhibition [17] was 11.9%. For the same molecule, the Activity [18] was 1.3%, the Activity [19] was 3.6% and the Activity [20] was 4.8%. The Activity [21] was 4.57%, the Activity [22] was 7.9% and the inhibition [23] was -3.6%. It also gave an inhibition [24] of -7.44%, an inhibition [25] of -5.89% and an inhibition [26] of 6.79%. The inhibition [27] was 7.64%, the Ratio IC50 (Homo sapiens [28]) was greater than 400 and the Ratio IC50 (Homo sapiens [29]) was greater than 400.
In the case of `CC(C)[C@@H]1CC[C@@H](C)C[C@H]1OC(=O)N1CCc2ccccc2C1`, the Activity [30] was 112%.
